Experimental data collected from several papers.
Compare with care: the assays were run in different laboratories.
Target: High affinity nerve growth factor receptor (NTRK1, Homo sapiens, UniProt P04629)

SMILES	effect on	action	method	concentration	endpoint	value
C#Cc1n[nH]c2c(-c3cn([C@@H](C)c4ccccn4)c(=O)[nH]c3=O)cc(F)cc12	enzyme activity	inhibitor	–	0.1 µM	inhibition	11.2%
Cn1cncc1[C@](O)(COc1ccc(C#N)cc1-c1ccc(OC(F)(F)F)cc1)c1ccc(C#N)cc1	cell-free assay	–	competition with immobilised ligand	1 µM	remaining binding	91%
Cn1cc(-c2cc(F)cc(N3CCn4c(cc5c4CCCC5)C3=O)c2CO)cc(Nc2ccc(N3CCN(C4COC4)CC3)cn2)c1=O	enzyme activity	inhibitor	–	0.1 µM	inhibition	15%
COc1ncccc1-c1cnn2ccc(N3CCN(C(=O)OC(C)C)CC3)nc12	binding	–	competition with immobilised ligand	1 µM	remaining binding	61%
Nc1ncc(-c2nc(N3CCOCC3)nc(N3CCOCC3)n2)c(C(F)F)n1	cell-free assay	–	competition with immobilised ligand	10 µM	remaining binding	78%
O=c1[nH]c2ccccc2n1C1CCN(Cc2ccc(-c3[nH]c4cc5ncnc5cc4nc3-c3ccccc3)cc2)CC1	cell-free assay	–	–	0.5 µM	remaining signal	99.4%
Cc1nn(C)cc1-c1nc2c(N3CCN(Cc4ccc(Cl)cc4)CC3)c(Cl)cnc2[nH]1	binding	–	competition with immobilised ligand	1 µM	remaining binding	80%
COc1cc(Nc2ncc(F)c(Nc3ccc4c(n3)NC(=O)C(C)(C)O4)n2)cc(OC)c1OC	binding	–	–	10 µM	inhibition	100%
Cn1cc(-c2cccc(N3CCc4c(sc5c4CC(C)(C)C5)C3=O)c2CO)cc(Nc2ccncn2)c1=O	enzyme activity	inhibitor	–	1 µM	inhibition	11%
C#Cc1n[nH]c2c(-c3cn([C@@H](C)c4ccccc4)c(=O)[nH]c3=O)cc(F)cc12	enzyme activity	inhibitor	–	0.1 µM	inhibition	5%
CC(C)(C)c1cc(C=C(C#N)C#N)cc(Br)c1O	enzyme activity	inhibitor	–	0.5 µM	remaining activity	100%
